In ChEMBL document CHEMBL5154784, “Design, Synthesis, Biological Evaluation, and Computational Studies of Novel Ureidopropanamides as Formyl Peptide Receptor 2 (FPR2) Agonists to Target the Resolution of Inflammation in Central Nervous System Disorders” (J Med Chem, 2022):

Experiments:
[1] = Cmax in CD-1 mouse at 10 mg/kg, ip measured after 30 mins by UPLC analysis; format: ADME, organism-based; design: time 30 min, dose 10 mg/kg, route ip; conditions: in vivo, 0.5 h
Method in brief: (§1)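 Male CD-1 mice (25–30 g) dosed i.v. 1 mg/kg or i.p. 10 mg/kg in 5% DMSO/10% solutol HS 15/85% sterile water, n = 3 per time point. Cardiac-puncture blood under isoflurane: i.v. 0.083–8 h, i.p. 0.25–24 h. K2EDTA plasma, protein precipitation with acetonitrile (rolipram internal standard), UPLC on C18 column.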

[2] = AUC (infinity) in CD-1 mouse at 10 mg/kg, ip measured after 30 mins by UPLC analysis; format: ADME, organism-based; design: time 30 min, dose 10 mg/kg, route ip; conditions: in vivo, 0.5 h; method in brief: as §1
[3] = Clast in CD-1 mouse at 1 mg/kg, iv measured upto 4 hrs by UPLC analysis; format: ADME, organism-based; conditions: in vivo, read-out: Clast; method in brief: as §1
[4] = Drug concentration in CD-1 mouse brain at 10 mg/kg, ip measured after 2 hrs by UPLC analysis; format: ADME, organism-based; conditions: read-out: Ct
Method in brief: (§2)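 Male CD-1 mice (25–30 g) given 10 mg/kg i.p. in 5% DMSO/10% solutol HS 15/85% water, n = 3 per time point. Brains taken after decapitation under anesthesia, homogenized in four volumes 0.1 N HEPES. Plasma drawn by cardiac puncture. Acetonitrile precipitation with rolipram internal standard, UPLC quantification. Brain-to-plasma ratio taken from paired brain and plasma levels.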

[5] = Neurotoxicity against Sprague-Dawley rat primary microglial cells assessed as reduction in cell viability by measuring LDH release at 0.1 uM incubated for 24 hrs by LDH assay; format: toxicity, cell-based; conditions: microglia
Method in brief: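 Sprague–Dawley rat neonatal cortical microglia (>95% Iba-1+), switched to 1% FBS medium 1 h before treatment. Compound 0.1 μM for 1 h, then LPS 100 ng/mL for 24 h; WRW4 10 μM given 30 min before in some sets, 0.1% vehicle. Supernatant LDH read at 540 nm, % of vehicle controls, mean ± SEM.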

[6] = Cmax in CD-1 mouse at 1 mg/kg, iv measured after 5 mins by UPLC analysis; format: ADME, organism-based; design: time 5 min, dose 1 mg/kg, route iv; conditions: in vivo; method in brief: as §1
[7] = Cytotoxicity against mouse N9 cells assessed as reduction in cell viability by measuring LDH release at 0.5 to 5 uM incubated for 24 hrs by LDH assay; format: toxicity, cell-based; conditions: n9, 24 h, dose 0.5-5 µM
Method in brief: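 N9 cells (2 × 10^4/well) given compound at 0.5 or 5 μM, alone or with LPS (E. coli O111:B4, 100 ng/mL) added 30 min later, for 24 h at 37 °C. Released LDH measured in supernatant (30 min, room temperature, 490/630 nm). Expressed as % of untreated cells, mean ± SEM, at least three experiments in triplicate.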

[8] = Tlast in CD-1 mouse at 10 mg/kg, ip by UPLC analysis; format: ADME, organism-based; conditions: in vivo; method in brief: as §1
[9] = AUC (infinity) in CD-1 mouse at 1 mg/kg, iv measured upto 4 hrs by UPLC analysis; format: ADME, organism-based; design: time < 4 hrs, dose 1 mg/kg, route iv; conditions: in vivo; method in brief: as §1
[10] = Drug concentration in CD-1 mouse brain at 10 mg/kg, ip measured after 8 hrs by UPLC analysis; format: ADME, organism-based; conditions: read-out: Ct; method in brief: as §2

Compound: N#Cc1ccc(C[C@H](NC(=O)Nc2ccc(F)cc2)C(=O)N2CCc3ccc(F)cc32)cc1
- Cmax [1]: 192 ng/mL
- AUC [2]: 731 ng·h/mL
- concentration at 4 h [3]: 14.1 ng/mL
- concentration at 2 h [4]: 37 ng/g
- Activity [5]: Non-Toxic
- Cmax [6]: 1380 ng/mL
- Activity [7]: Non-Toxic
- Tlast [8]: 8 h
- AUC [9]: 613 ng·h/mL
- concentration at 8 h [10]: 15.7 ng/g
